From ChEMBL document CHEMBL3044690, “Synthesis and herbicidal activity of 2-cyano-3-(2-chlorothiazol-5-yl)methylaminoacrylates” (2004)

Legend:
Assay type in all cases: functional
Medicago sativa [1] = test: Postemergence herbicidal activity against Medicago sativa (alfalfa) under greenhouse condition at 1.5 kg/ha applied after expansion of true leaf
Procedure, shortened: (§1)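 Seeds sown in 6-cm-diameter boxes of artificial mixed soil. Boxes were kept under plastic film until emergence to hold moisture, and plants were grown in a greenhouse. Above-ground fresh weight was weighed 10 days after treatment. Control efficiency is reported as percent inhibition.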

Brassica napus [2] = test: Postemergence herbicidal activity against Brassica napus (oilseed rape) under greenhouse condition at 1.5 kg/ha applied after expansion of true leaf; procedure, shortened: as §1
Amaranthus retroflexus [3] = test: Post-emergence herbicidal activity against Amaranthus retroflexus under greenhouse condition at 1.5 kg/ha applied after expansion of true leaf; procedure, shortened: as §1
Amaranthus retroflexus [4] = test: Post-emergence herbicidal activity against Amaranthus retroflexus under greenhouse condition at 750 g/ha applied after expansion of true leaf; procedure, shortened: as §1
Brassica napus [5] = test: Postemergence herbicidal activity against Brassica napus (oilseed rape) under greenhouse condition at 300 g/ha applied after expansion of true leaf; procedure, shortened: as §1
Brassica napus [6] = test: Postemergence herbicidal activity against Brassica napus (oilseed rape) under greenhouse condition at 750 g/ha applied after expansion of true leaf; procedure, shortened: as §1
Brassica napus [7] = test: Postemergence herbicidal activity against Brassica napus (oilseed rape) under greenhouse condition at 150 g/ha applied after expansion of true leaf; procedure, shortened: as §1
Amaranthus retroflexus [8] = test: (§2) Post-emergence herbicidal activity against Amaranthus retroflexus under greenhouse condition at […] applied after expansion of true leaf; procedure, shortened: as §1
Amaranthus retroflexus [9] = test: as §2; procedure, shortened: as §1; remark: listed apart in the source
Brassica napus [10] = test: Postemergence herbicidal activity against Brassica napus (oilseed rape) under greenhouse condition at 75 g/ha applied after expansion of true leaf; procedure, shortened: as §1
Brassica napus [11] = test: Postemergence herbicidal activity against Brassica napus (oilseed rape) under greenhouse condition at 375 g/ha applied after expansion of true leaf; procedure, shortened: as §1
Brassica napus [12] = test: Postemergence herbicidal activity against Brassica napus (oilseed rape) under greenhouse condition at 187.5 g/ha applied after expansion of true leaf; procedure, shortened: as §1
Brassica napus [13] = test: Postemergence herbicidal activity against Brassica napus (oilseed rape) under greenhouse condition at 18.75 g/ha applied after expansion of true leaf; procedure, shortened: as §1
Medicago sativa [14] = test: Preemergence herbicidal activity against Medicago sativa (alfalfa) under greenhouse condition at 1.5 kg/ha applied immediately after seed planting; procedure, shortened: as §1
Brassica napus [15] = test: Postemergence herbicidal activity against Brassica napus (oilseed rape) under greenhouse condition at 37.5 g/ha applied after expansion of true leaf; procedure, shortened: as §1
Brassica napus [16] = test: Preemergence herbicidal activity against Brassica napus (oilseed rape) under greenhouse condition at 1.5 kg/ha applied immediately after seed planting; procedure, shortened: as §1
Amaranthus retroflexus [17] = test: Pre-emergence herbicidal activity against Amaranthus retroflexus under greenhouse condition at 1.5 kg/ha applied immediately after seed planting; procedure, shortened: as §1

## CCOCCOC(=O)/C(C#N)=C(\NCc1cnc(Cl)s1)C(C)C
Medicago sativa [1]
  Activity: 19%
Brassica napus [2]
  Activity: 100%
Amaranthus retroflexus [3]
  Activity: 96%
Amaranthus retroflexus [4]
  Activity: 100%
Brassica napus [5]
  Activity: 100%
Brassica napus [6]
  Activity: 100%
Brassica napus [7]
  Activity: 100%
Amaranthus retroflexus [8]
  Activity: 81%
Amaranthus retroflexus [9]
  Activity: 67%
Brassica napus [10]
  Activity: 98%
Brassica napus [11]
  Activity: 100%
Brassica napus [12]
  Activity: 100%
Brassica napus [13]
  Activity: 15%
Medicago sativa [14]
  Activity: 16%
Brassica napus [15]
  Activity: 52%
Brassica napus [16]
  Activity: 96%
Amaranthus retroflexus [17]
  Activity: 54%

## CCOCCOC(=O)/C(C#N)=C(\NCc1ccc(Cl)cc1)C(C)C
Medicago sativa [1]
  Activity: 28%
Brassica napus [2]
  Activity: 96%
Amaranthus retroflexus [3]
  Activity: 94%
Medicago sativa [14]
  Activity: 0%
Brassica napus [16]
  Activity: 0%
Amaranthus retroflexus [17]
  Activity: 52%

## COCCOC(=O)/C(C#N)=C(/C)NCc1cnc(Cl)s1
Medicago sativa [1]
  Activity: 26%
Brassica napus [2]
  Activity: 100%
Amaranthus retroflexus [3]
  Activity: 81%
Medicago sativa [14]
  Activity: 0%
Brassica napus [16]
  Activity: 78%
Amaranthus retroflexus [17]
  Activity: 45%

## CCOCCOC(=O)/C(C#N)=C(/C)NCc1cnc(Cl)s1
Medicago sativa [1]
  Activity: 94%
Brassica napus [2]
  Activity: 95%
Amaranthus retroflexus [3]
  Activity: 100%
Amaranthus retroflexus [4]
  Activity: 98%
Brassica napus [6]
  Activity: 96%
Amaranthus retroflexus [8]
  Activity: 78%
Amaranthus retroflexus [9]
  Activity: 73%
Brassica napus [11]
  Activity: 59%
Brassica napus [12]
  Activity: 39%
Medicago sativa [14]
  Activity: 47%
Brassica napus [16]
  Activity: 93%
Amaranthus retroflexus [17]
  Activity: 87%

## CCOCCOC(=O)/C(C#N)=C(/CC)NCc1cnc(Cl)s1
Medicago sativa [1]
  Activity: 70%
Brassica napus [2]
  Activity: 100%
Amaranthus retroflexus [3]
  Activity: 83%
Amaranthus retroflexus [4]
  Activity: 57%
Brassica napus [6]
  Activity: 69%
Amaranthus retroflexus [8]
  Activity: 50%
Amaranthus retroflexus [9]
  Activity: 42%
Brassica napus [11]
  Activity: 60%
Brassica napus [12]
  Activity: 29%
Medicago sativa [14]
  Activity: 46%
Brassica napus [16]
  Activity: 91%
Amaranthus retroflexus [17]
  Activity: 70%

## CCOCCOC(=O)/C(C#N)=C(\NCc1cnc(Cl)s1)SC
Medicago sativa [1]
  Activity: 49%
Brassica napus [2]
  Activity: 100%
Amaranthus retroflexus [3]
  Activity: 78%
Amaranthus retroflexus [4]
  Activity: 91%
Brassica napus [6]
  Activity: 100%
Amaranthus retroflexus [8]
  Activity: 48%
Amaranthus retroflexus [9]
  Activity: 41%
Brassica napus [11]
  Activity: 57%
Brassica napus [12]
  Activity: 48%
Medicago sativa [14]
  Activity: 28%
Brassica napus [16]
  Activity: 40%
Amaranthus retroflexus [17]
  Activity: 76%
